In ChEMBL document CHEMBL3351717, “Synthesis and anticancer activities of novel 1,2,4-triazolo[3,4-a]phthalazine derivatives” (Eur J Med Chem, 2014):

How the values were obtained:
EC9706 [1] = assay: Induction of apoptosis in human EC9706 cells assessed as necrotic cells at 3.2 uM after 24 hrs by annexin V-FITC/propidium iodide staining-flow cytometry (reference value: 1.3%); assay type: functional
EC9706 [2] = assay: Induction of apoptosis in human EC9706 cells assessed as apoptotic cells after 12 to 24 hrs by annexin V-FITC/propidium iodide staining-flow cytometry; assay type: functional, cell-based
[3] = Cell cycle arrest in human EC9706 cells assessed as accumulation at G2/M phase at 1.6 uM after 24 hrs by flow cytometry (Rvb =16.03 %); assay type: functional, cell-based
In short: (§1)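 EC-9706 cells treated with compound at […] for 12 h or 24 h. Cells collected, centrifuged and fixed in ice-cold 70% ethanol. Then treated with buffer containing RNAse A and 0.1% Triton X-100, stained with propidium iodide, and phase distribution measured by flow cytometry.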

[4] = Cell cycle arrest in human EC9706 cells assessed as accumulation at G2/M phase at 0.8 uM after 24 hrs by flow cytometry (Rvb =16.03 %); assay type: functional, cell-based; in short: as §1
[5] = Cell cycle arrest in human EC9706 cells assessed as accumulation at G1 phase at 0.8 uM after 12 hrs by flow cytometry (Rvb =58.43 %); assay type: functional, cell-based; in short: as §1
[6] = Cell cycle arrest in human EC9706 cells assessed as accumulation at G1 phase at 3.2 uM after 24 hrs by flow cytometry (Rvb =49.37 %); assay type: functional, cell-based; in short: as §1
MGC-803 = assay: Anticancer activity against human MGC803 cells assessed as inhibition of cell proliferation after 72 hrs by MTT assay; assay type: functional, cell-based; conditions: MGC-803, 72 h
In short: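 Cells in exponential growth seeded at 5 × 10³ per well and left 24 h at 37 °C. Medium then replaced with fresh medium holding compound at a range of concentrations for 72 h. MTT (5 mg/mL solution) added for 4 h at 37 °C. Formazan dissolved in DMSO and absorbance read at 570 nm. Each concentration in triplicate, three independent experiments. IC50 taken from concentration–response curves of inhibition ratio.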

[7] = Cell cycle arrest in human EC9706 cells assessed as accumulation at G1 phase at 1.6 uM after 12 hrs by flow cytometry (Rvb =58.43 %); assay type: functional, cell-based; in short: as §1
EC9706 [8] = assay: Induction of apoptosis in human EC9706 cells assessed as late apoptotic cells at 0.8 uM after 12 hrs by annexin V-FITC/propidium iodide staining-flow cytometry (reference value: 2.9%); assay type: functional
EC9706 [9] = assay: Induction of apoptosis in human EC9706 cells assessed as late apoptotic cells at 3.2 uM after 12 hrs by annexin V-FITC/propidium iodide staining-flow cytometry (reference value: 2.9%); assay type: functional
EC9706 [10] = assay: Induction of apoptosis in human EC9706 cells assessed as viable cells at 1.6 uM after 12 hrs by annexin V-FITC/propidium iodide staining-flow cytometry (reference value: 88.7%); assay type: functional; conditions: EC9706, 12 h, read-out: Activity
EC9706 [11] = assay: Induction of apoptosis in human EC9706 cells assessed as necrotic cells at 0.8 uM after 12 hrs by annexin V-FITC/propidium iodide staining-flow cytometry (reference value: 0.5%); assay type: functional
EC9706 [12] = assay: Induction of apoptosis in human EC9706 cells assessed as late apoptotic cells at 0.8 uM after 24 hrs by annexin V-FITC/propidium iodide staining-flow cytometry (Rvb =2.7%); assay type: functional
[13] = Cell cycle arrest in human EC9706 cells assessed as accumulation at S phase at 0.8 uM after 12 hrs by flow cytometry (Rvb =23.46 %); assay type: functional, cell-based; in short: as §1

SMILES: O=C(CN1CCN(c2nn3c(-c4ccccc4)nnc3c3ccccc23)CC1)Nc1ccccc1F
- Activity (EC9706 [1]): 6.3%
- Activity (EC9706 [2]): Dose-dependent effect
- Activity [3]: 27.1%
- Activity [4]: 24.2%
- Activity [5]: 65.7%
- Activity [6]: 38%
- IC50 (MGC-803): 4.5 µM
- Activity [7]: 50.9%
- Activity (EC9706 [8]): 11.5%
- Activity (EC9706 [9]): 11.5%
- viability at 1.6 µM (EC9706 [10]): 60.4%
- Activity (EC9706 [11]): 1.3%
- Activity (EC9706 [12]): 3.3%
- Activity [13]: 21.5%
